Experimental findings from ChEMBL document CHEMBL1687889, “Antitumor agents. 284. New desmosdumotin B analogues with bicyclic B-ring as cytotoxic and antitubulin agents” (J Med Chem, 2011) are described below.

Calls of active or inactive are those of the source. The calls are words filed in the database; no cut-off is given here.

Assay [1] can be described thus: Antiproliferative activity against human KBVIN cells after 3 days by sulforhodamine B assay. Format: functional. The note with it: 72 h. The method, boiled down:
(§1)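 Cells grown in RPMI-1640 with 25 mM HEPES, 0.25% sodium bicarbonate, 10% FBS and 100 μg/mL kanamycin. Exposed to compound for 3 days, with at most 0.5% v/v DMSO. Attached cells fixed in cold 50% TCA, stained with 0.4% sulforhodamine B, and the bound dye solubilized. A562 read. GI50 is the concentration giving a 50% absorbance drop versus untreated cells.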
(The SRB assay estimates cell density from bound dye.)

In assay [2] the test system is PC-3. In words: Antiproliferative activity against human PC3 cells at 20 ug/ml after 3 days by sulforhodamine B assay. Format: functional, cell-based.
Assay [3] concerns HCT-8. Nature of the assay: Antiproliferative activity against human HCT8 cells at 20 ug/ml after 3 days by sulforhodamine B assay. The class given is functional, cell-based.
Assay [4] relates to A549. In words: Antiproliferative activity against human A549 cells at 20 ug/ml after 3 days by sulforhodamine B assay. The class given is functional, cell-based.
Assay [5] relates to MCF7. Nature of the assay: Antiproliferative activity against human MCF7 cells at 20 ug/ml after 3 days by sulforhodamine B assay. The class given is functional, cell-based.
Assay [6] concerns HepG2. In words: Antiproliferative activity against human HepG2 cells at 20 ug/ml after 3 days by sulforhodamine B assay. The class given is functional, cell-based.
In assay [7] the test system is KB. In words: Antiproliferative activity against human KB cells at 20 ug/ml after 3 days by sulforhodamine B assay. Format: functional, cell-based.
In assay [8] the test system is KBVIN. In words: Antiproliferative activity against human KBVIN cells at 20 ug/ml after 3 days by sulforhodamine B assay. Format: functional, cell-based.
The subject of assay [9] is A549. Nature of the assay: Inhibition of spindle formation in human A549 cells after 24 hs by DAPI staining. The class given is functional, cell-based. The method, boiled down: (§2)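 A549 cells held in chamber slides 12 h, then exposed to compound (0.1 nM) or DMSO for 24 h at 37 °C; fixed in 4% paraformaldehyde/PBS, permeabilized with 0.5% Triton X-100, stained with anti-α-tubulin monoclonal plus FITC secondary and DAPI for nuclei; microtubules and mitotic spindles scored by fluorescence microscopy. Comparators: colchicine 100 nM, paclitaxel 1.5 nM, doxorubicin 500 nM.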

Assay [10] has as its system A549. In words: Inhibition of microtubule polymerization in human A549 cells after 24 hs by immunofluorescence staining. Format: cell-based. The gist of the method: as §2
For assay [11], the system named is MCF7. In words: Antiproliferative activity against human MCF7 cells after 3 days by sulforhodamine B assay. Particulars: MCF7, 72 h. Format: functional.
Assay [12] relates to HepG2. Nature of the assay: Antiproliferative activity against human HepG2 cells after 3 days by sulforhodamine B assay. The class given is functional. Particulars: HepG2, 72 h. The method, boiled down:
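Sulforhodamine B assay over 3 days in culture, with at most 0.5% v/v DMSO. Attached cells fixed in cold 50% TCA, stained with 0.4% SRB, and the dye solubilized. Absorbance read at 562 nm. GI50 is the concentration causing a 50% fall in absorbance relative to untreated cells.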

The subject of assay [13] is PC-3. In words: Antiproliferative activity against human PC3 cells after 3 days by sulforhodamine B assay. The class given is functional. Particulars: PC-3, 72 h.
The subject of assay [14] is A549. In words: Antiproliferative activity against human A549 cells after 3 days by sulforhodamine B assay. The note with it: A549, 72 h. Format: functional. The gist of the method: as §1
The nature of assay [15]: Partial inhibition of tubulin assembly after 20 mins at 4 uM by turbidimetric assay. The method, boiled down: (§3)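 Turbidimetry at 350 nm. 10 μM (1.0 mg/mL) tubulin preincubated with compound for 15 min at 30 °C without GTP, then chilled, and 0.4 mM GTP added. Turbidity followed for 20 min at 30 °C after a temperature jump from 0 °C. IC50 is the concentration halving the turbidity increase relative to control.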

Assay [16] is described as follows: Displacement of [3H]colchicine from tubulin at 5 uM for 10 mins. The gist of the method:
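1.0 μM tubulin incubated with 5.0 μM [3H]colchicine and 5.0 μM inhibitor for 10 min at 37 °C, when control samples reach about 40–60% of maximal colchicine binding. Result given as percent inhibition of colchicine binding.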
On the technique in general: Loss of bound radioactivity is the signal in a displacement assay; it reports binding, not function.

In assay [17] the test system is HCT-8. In words: Antiproliferative activity against human HCT8 cells after 3 days by sulforhodamine B assay. Particulars: HCT-8, 72 h. The class given is functional. The method, boiled down: as §1
Assay [18] deals with KB. Nature of the assay: Antiproliferative activity against human KB cells after 3 days by sulforhodamine B assay. The note with it: 72 h. Format: functional. The gist of the method:
as §1

A short description of assay [19]: Binding affinity to tubulin at 40 uM.
Assay [20] in a line: Inhibition of tubulin assembly after 20 mins by turbidimetric assay. The gist of the method:
as §3

With `CC1=C(O)C(C)(C)c2oc(-c3ccccc3)cc(=O)c2C1=O` [DESMOTUMOTIN B], the concentration for 50% growth inhibition (GI50) (commonly the concentration giving 50% growth inhibition) in assay [1] turned out to be 13500 nM. For the same compound, the result in [2], in [3], in [4], in assay [5], in assay [6] and in assay [7] was inactive.
Compound `CCC1=C(O)c2c(oc(-c3c(OC)c(OC)cc4ccccc34)cc2=O)C(CC)(CC)C1=O` had a GI50 in [1] of 35700 nM. Also, the result in assay [3], in assay [4] and in assay [7] was inactive.
Take `CCC1=C(O)c2c(oc(-c3ccc4c(c3)c3ccccc3n4CC)cc2=O)C(CC)(CC)C1=O`: the outcome in assay [2], in [3], in assay [8], in assay [4], in [5] and in assay [6] was inactive. In addition, the outcome in [7] was inactive.
As for `CCC1=C(O)c2c(oc(-c3cccc4c3oc3ccccc34)cc2=O)C(CC)(CC)C1=O`, the outcome in assay [2], in [3], in assay [8], in assay [4], in [5] and in [6] was inactive. Moreover, the result in assay [7] was inactive.
`COc1cc2c(c(OC)c1OC)-c1ccc(OC)c(=O)cc1[C@@H](NC(C)=O)CC2`: the inhibition entry in [9] and in assay [10] was “Active” throughout.
Turning to `CCC1=C(O)c2c(oc(-c3c4ccccc4cc4ccccc34)cc2=O)C(CC)(CC)C1=O`, the outcome in assay [2], in assay [3], in assay [8], in [4], in [5] and in assay [6] was inactive. The result in assay [7] was inactive.
For the compound `CCC1=C(O)c2c(oc(-c3ccc4ccccc4c3)cc2=O)C(CC)(CC)C1=O`, the GI50 in assay [11] was found to be 1420 nM; in assay [1] it was 1160 nM; in assay [12], 1550 nM; in assay [13] it was 2580 nM; in assay [14] it was 1160 nM; in [17] it was 1290 nM. Growth in [18] was halved (GI50) at 1030 nM. In addition, the inhibition (as a rule, the change of the read-out against control, counted positive when it falls) in [15] is “Active”. The inhibition in [16] came out at 29%.
In the case of `CCC1=C(O)c2c(oc(-c3ccccc3)cc2=O)C(CC)(CC)C1=O` [6,8,8-TRIETHYL DESMOSDUMOTIN B], in [1], it took 1070 nM to inhibit growth by half (GI50). For the same compound, the outcome in assay [2], in assay [3], in assay [19], in assay [4], in assay [5] and in [6] was inactive. Besides, in [7], the outcome was inactive. Further, the IC50 – broadly, the concentration that gives 50% inhibition – in assay [20] was “Not Active”.
Consider `CCC1=C(O)c2c(oc(-c3csc4ccccc34)cc2=O)C(CC)(CC)C1=O`, for which the GI50 in [11] stood at 110 nM; in assay [1], 70 nM; in assay [12], 130 nM; in assay [13], 160 nM; in [14], 60 nM; in assay [17] it was 130 nM. Besides, the GI50 in assay [18] was determined as 80 nM. Also, the inhibition entry in assay [9] and in [10] was “Active” each time. In addition, the IC50 in [20] (read-out: IC50) stood at 2000 nM. The inhibition in assay [16] was 78%.
As for `CCC1=C(O)c2c(oc(-c3ccc(OC)c4ccc(OC)cc34)cc2=O)C(CC)(CC)C1=O`, the result in assay [2], in [3], in [8], in assay [4], in assay [5] and in [6] was inactive. In addition, the result in assay [7] was inactive.
